In ChEMBL document CHEMBL3585272, “Syntheses and Antibacterial Activity of N-Acylated Ciprofloxacin Derivatives Based on the Trimethyl Lock” (ACS Med Chem Lett, 2015):
Converted amounts (≈) assume the structure as drawn.

Columns and labels:
[1] = system: Escherichia coli; assay: Antibacterial activity against Escherichia coli DC2 by broth microdilution method; assay type: functional
How it was run: (§1)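 Broth microdilution in Mueller-Hinton broth No.2 (MHII) following CLSI guidelines. The MIC (μM) was read by visual end point. Each compound was tested in triplicate.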

[2] = system: Pseudomonas aeruginosa; assay: Antibacterial activity against Pseudomonas aeruginosa K799/61 at 0.1 mM incubated for 24 hrs at 37 degC by agar diffusion assay; assay type: functional; conditions: K799/61, 24 h, read-out: DIZ
How it was run: (§2)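 Agar well diffusion. 50 μL of a 0.1 mM solution in 1:9 DMSO/MeOH was added to 9 mm wells in Standard I nutrient agar or Mueller Hinton II agar. Plates were incubated at 37 °C for 24 h, or 44 h for M. vaccae, then inhibition zones were read. Unclear zones were scored separately.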

[3] = system: Staphylococcus aureus; assay: Antibacterial activity against Staphylococcus aureus SG511 at 0.1 mM incubated for 24 hrs at 37 degC by agar diffusion assay; assay type: functional; conditions: SG511, 24 h, read-out: DIZ; how it was run: as §2
[4] = system: Staphylococcus aureus; assay: Antibacterial activity against Staphylococcus aureus SG511 by broth microdilution method; assay type: functional; how it was run: as §1
[5] = system: Bacillus subtilis; assay: Antibacterial activity against Bacillus subtilis ATCC 6633 at 0.1 mM incubated for 24 hrs at 37 degC by agar diffusion assay; assay type: functional; conditions: ATCC 6633, 24 h, read-out: DIZ; how it was run: as §2
[6] = system: Pseudomonas aeruginosa; assay: Antibacterial activity against Pseudomonas aeruginosa K799/61 by broth microdilution method; assay type: functional; how it was run: as §1
[7] = system: Acinetobacter baumannii; assay: Antibacterial activity against Acinetobacter baumannii ATCC 17961 at 0.1 mM incubated for 24 hrs at 37 degC by agar diffusion assay; assay type: functional; conditions: ATCC 17961, 24 h, read-out: DIZ; how it was run: as §2
[8] = system: Acinetobacter baumannii; assay: Antibacterial activity against Acinetobacter baumannii ATCC 17961 by broth microdilution method; assay type: functional; how it was run: as §1
[9] = system: Pseudomonas aeruginosa; assay: Antibacterial activity against wild type Pseudomonas aeruginosa K799 at 0.1 mM incubated for 24 hrs at 37 degC by agar diffusion assay; assay type: functional; conditions: K799, 24 h, read-out: DIZ; how it was run: as §2
[10] = system: Escherichia coli; assay: Antibacterial activity against Escherichia coli X580 at 0.1 mM incubated for 24 hrs at 37 degC by agar diffusion assay; assay type: functional; conditions: X580, 24 h, read-out: DIZ; how it was run: as §2
[11] = system: Escherichia coli; assay: Antibacterial activity against Escherichia coli DC0 at 0.1 mM incubated for 24 hrs at 37 degC by agar diffusion assay; assay type: functional; conditions: DC0, 24 h, read-out: DIZ; how it was run: as §2
[12] = system: Micrococcus luteus; assay: Antibacterial activity against Micrococcus luteus ATCC 10240 at 0.1 mM incubated for 24 hrs at 37 degC by agar diffusion assay; assay type: functional; conditions: ATCC 10240, 24 h, read-out: DIZ; how it was run: as §2
[13] = system: Escherichia coli; assay: Antibacterial activity against Escherichia coli DC0 by broth microdilution method; assay type: functional; how it was run: as §1
[14] = system: Micrococcus luteus; assay: Antibacterial activity against Micrococcus luteus ATCC 10240 by broth microdilution method; assay type: functional; how it was run: as §1
[15] = system: Mycolicibacterium vaccae; assay: Antibacterial activity against Mycobacterium vaccae IMET10670 by broth microdilution method; assay type: functional; how it was run: as §1
[16] = system: Pseudomonas aeruginosa; assay: Antibacterial activity against wild type Pseudomonas aeruginosa K799 by broth microdilution method; assay type: functional; how it was run: as §1
[17] = system: Bacillus subtilis; assay: Antibacterial activity against Bacillus subtilis ATCC 6633 by broth microdilution method; assay type: functional; how it was run: as §1
[18] = system: Mycolicibacterium vaccae; assay: Antibacterial activity against Mycobacterium vaccae IMET10670 at 0.1 mM incubated for 44 hrs at 37 degC by agar diffusion assay; assay type: functional; conditions: IMET10670, 44 h, read-out: DIZ; how it was run: as §2
[19] = system: Escherichia coli; assay: Antibacterial activity against Escherichia coli DC2 at 0.1 mM incubated for 24 hrs at 37 degC by agar diffusion assay; assay type: functional; conditions: DC2, 24 h, read-out: DIZ; how it was run: as §2
[20] = system: Pseudomonas aeruginosa; assay: Antibacterial activity against Pseudomonas aeruginosa K799/61 assessed as unclear inhibition zone or inhibition zone with many colonies at 0.1 mM incubated for 24 hrs at 37 degC by agar diffusion assay; assay type: functional; conditions: K799/61, 24 h, read-out: DIZ; how it was run: as §2
[21] = system: Mycolicibacterium vaccae; assay: Antibacterial activity against Mycobacterium vaccae IMET10670 assessed as unclear inhibition zone or inhibition zone with many colonies at 0.1 mM incubated for 44 hrs at 37 degC by agar diffusion assay; assay type: functional; conditions: IMET10670, 44 h, read-out: DIZ; how it was run: as §2
[22] = system: Pseudomonas aeruginosa; assay: Antibacterial activity against wild type Pseudomonas aeruginosa K799 assessed as unclear inhibition zone or inhibition zone with many colonies at 0.1 mM incubated for 24 hrs at 37 degC by agar diffusion assay; assay type: functional; conditions: K799, 24 h, read-out: DIZ; how it was run: as §2
[23] = system: Escherichia coli; assay: Antibacterial activity against Escherichia coli DC0 assessed as unclear inhibition zone or inhibition zone with many colonies at 0.1 mM incubated for 24 hrs at 37 degC by agar diffusion assay; assay type: functional; conditions: DC0, 24 h, read-out: DIZ; how it was run: as §2
[24] = system: Acinetobacter baumannii; assay: Antibacterial activity against Acinetobacter baumannii ATCC 17961 assessed as unclear inhibition zone or inhibition zone with many colonies at 0.1 mM incubated for 24 hrs at 37 degC by agar diffusion assay; assay type: functional; conditions: ATCC 17961, 24 h, read-out: DIZ; how it was run: as §2
[25] = system: Escherichia coli; assay: Antibacterial activity against Escherichia coli X580 assessed as unclear inhibition zone or inhibition zone with many colonies at 0.1 mM incubated for 24 hrs at 37 degC by agar diffusion assay; assay type: functional; conditions: X580, 24 h, read-out: DIZ; how it was run: as §2
[26] = Retention time of the compound in presence of methyl mercaptoacetate in CH3CN/PBS solution at 37 degC incubated for 3 hrs by HPLC method; assay type: physicochemical; conditions: buffer

Compound	MIC [1]	zone of inhibition at 100 µM [2]	zone of inhibition at 100 µM [3]	MIC [4]	zone of inhibition at 100 µM [5]	MIC [6]	zone of inhibition at 100 µM [7]	MIC [8]	zone of inhibition at 100 µM [9]	zone of inhibition at 100 µM [10]	zone of inhibition at 100 µM [11]	zone of inhibition at 100 µM [12]	MIC [13]	MIC [14]	MIC [15]	MIC [16]	MIC [17]	zone of inhibition at 100 µM [18]	zone of inhibition at 100 µM [19]	zone of inhibition at 100 µM [20]	also measured
CC1=CC(=O)C(C(C)(C)CC(=O)O)=C(C)C1=O	> 100 µM	0 mm	0 mm	> 100 µM	0 mm	> 100 µM	0 mm	> 100 µM	0 mm	0 mm	0 mm	0 mm	> 100 µM	50 µM (≈ 11.8 µg/mL)	80 µM (≈ 18.9 µg/mL)	> 100 µM	50 µM (≈ 11.8 µg/mL)	0 mm	0 mm	–	–
CC1=C(N)C(=O)C(C(C)(C)CC(=O)N2CCN(c3cc4c(cc3F)c(=O)c(C(=O)O)cn4C3CC3)CC2)=C(C)C1=O	12.5 µM (≈ 7.06 µg/mL)	31 mm	31 mm	< 0.05 µM	36 mm	5 µM (≈ 2.82 µg/mL)	24 mm	0.6 µM (≈ 0.339 µg/mL)	22 mm	31 mm	16 mm	17 mm	25 µM (≈ 14.1 µg/mL)	12.5 µM (≈ 7.06 µg/mL)	2 µM (≈ 1.13 µg/mL)	2.5 µM (≈ 1.41 µg/mL)	< 0.05 µM	24 mm	23 mm	35 mm	zone of inhibition at 100 µM [21]: 30 mm; zone of inhibition at 100 µM [22]: 32 mm; zone of inhibition at 100 µM [23]: 23 mm; zone of inhibition at 100 µM [24]: 30 mm; zone of inhibition at 100 µM [25]: 37 mm
CC1=CC(=O)C(C(C)(C)CC(=O)N2CCN(c3ccccc3)CC2)=C(C)C1=O	–	–	–	–	–	–	–	–	–	–	–	–	–	–	–	–	–	–	–	–	Retention_time [26]: 11.1 min
CC(C)(C)OC(=O)N1CCN(c2cc3c(cc2F)c(=O)c(C(=O)O)cn3C2CC2)CC1	> 100 µM	–	–	0.4 µM (≈ 0.173 µg/mL)	–	> 100 µM	–	> 100 µM	–	–	–	–	> 100 µM	> 100 µM	2 µM (≈ 0.863 µg/mL)	> 100 µM	< 0.05 µM	–	–	–	–
COC(=O)CSc1c(C)c(O)c(C)c2c1OC(=O)CC2(C)C	–	–	–	–	–	–	–	–	–	–	–	–	–	–	–	–	–	–	–	–	Retention_time [26]: 9.2 min
CC(C)(C)CC(=O)N1CCN(c2cc3c(cc2F)c(=O)c(C(=O)O)cn3C2CC2)CC1	100 µM (≈ 42.9 µg/mL)	–	–	0.4 µM (≈ 0.172 µg/mL)	–	> 100 µM	–	25 µM (≈ 10.7 µg/mL)	–	–	–	–	> 100 µM	12.5 µM (≈ 5.37 µg/mL)	2 µM (≈ 0.859 µg/mL)	> 100 µM	< 0.05 µM	–	–	–	–
c1ccc(N2CCNCC2)cc1 [PHENYLPIPERAZINE]	–	–	–	–	–	–	–	–	–	–	–	–	–	–	–	–	–	–	–	–	Retention_time [26]: 8.5 min
CC1=CC(=O)C(C(C)(C)CC(=O)N2CCN(c3cc4c(cc3F)c(=O)c(C(=O)O)cn4C3CC3)CC2)=C(C)C1=O	6.25 µM (≈ 3.43 µg/mL)	35 mm	33 mm	< 0.05 µM	39 mm	2.5 µM (≈ 1.37 µg/mL)	26 mm	0.39 µM (≈ 0.214 µg/mL)	41 mm	32 mm	21 mm	28 mm	12.5 µM (≈ 6.87 µg/mL)	0.2 µM (≈ 0.11 µg/mL)	0.5 µM (≈ 0.275 µg/mL)	1.25 µM (≈ 0.687 µg/mL)	< 0.05 µM	32 mm	27 mm	42 mm	zone of inhibition at 100 µM [21]: 42 mm; zone of inhibition at 100 µM [23]: 29 mm; zone of inhibition at 100 µM [24]: 32 mm; zone of inhibition at 100 µM [25]: 40 mm
CC1=C(N)C(=O)C(C(C)(C)CC(=O)O)=C(C)C1=O	–	0 mm	0 mm	–	0 mm	–	0 mm	–	0 mm	0 mm	0 mm	0 mm	–	–	–	–	–	0 mm	0 mm	–	–
CC1=C(Br)C(=O)C(C(C)(C)CC(=O)N2CCN(c3cc4c(cc3F)c(=O)c(C(=O)O)cn4C3CC3)CC2)=C(C)C1=O	8.33 µM (≈ 5.24 µg/mL)	29 mm	25 mm	0.1 µM (≈ 0.0628 µg/mL)	35 mm	2.5 µM (≈ 1.57 µg/mL)	18 mm	0.78 µM (≈ 0.49 µg/mL)	29 mm	33 mm	17 mm	19 mm	12.5 µM (≈ 7.86 µg/mL)	1.56 µM (≈ 0.98 µg/mL)	2 µM (≈ 1.26 µg/mL)	5 µM (≈ 3.14 µg/mL)	< 0.05 µM	37 mm	24 mm	38 mm	zone of inhibition at 100 µM [22]: 35 mm; zone of inhibition at 100 µM [23]: 21 mm; zone of inhibition at 100 µM [24]: 23 mm; zone of inhibition at 100 µM [25]: 40 mm
